# Assay results reported in ChEMBL document CHEMBL1123296, “Potential antiatherosclerotic agents. 5. An acyl-CoA:cholesterol O-acyltransferase inhibitor with hypocholesterolemic activity” (J Med Chem, 1986).
# Values joined by “and” are separate entries in the source; they are usually repeats but may differ in a detail not shown here. Identical values can stand only once.
# How the values were obtained:
# Rattus norvegicus [1] = organism: Rattus norvegicus; test: Compound was evaluated for the effect on serum lipids in cholesterol-fed rats; type: functional
# Method in brief: (§1)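 Rats fed diet with 1% cholesterol and 0.5% cholic acid, compound given in the diet at 1, 3 or 10 mg/kg per day. Read-outs were liver cholesterol (mg/g), serum cholesterol and serum triglycerides (mg/dL), each given as mean ± SEM. ED50 was derived from the dose response of liver cholesterol.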
# Rattus norvegicus [2] = organism: Rattus norvegicus; test: Effect of liver Cholesterol absorption in cholesterol-fed rats; type: functional; method in brief: as §1
# Rattus norvegicus [3] = test: Compound was evaluated for the effect of serum lipids in cholesterol-fed rats Serum triglyceride at a dose of 10 mg/kg per day; type: functional; method in brief: as §1
# Rattus norvegicus [4] = organism: Rattus norvegicus; test: Effective concentration required to effect liver cholesterol concentrations in rat; type: functional; method in brief: as §1
# Rattus norvegicus [5] = test: Effect of serum lipids in cholesterol-fed rats and Serum cholesterol at a dose of 1 mg/kg per day of the compound.; type: functional; method in brief: as §1
# Rattus norvegicus [6] = test: (§2) Effect of serum lipids in cholesterol-fed rats Serum triglyceride at a dose of 1 mg/kg per day of the compound.; type: functional; method in brief: as §1
# Rattus norvegicus [7] = test: as §2; type: functional; method in brief: as §1; remark: listed apart in the source
# [8] = target: T1, Sterol O-acyltransferase 1 (Homo sapiens, UniProt P35610); test: In vitro inhibitory activity against acyl coenzyme A:cholesterol acyltransferase
# T1 sequence (P35610 whole entry): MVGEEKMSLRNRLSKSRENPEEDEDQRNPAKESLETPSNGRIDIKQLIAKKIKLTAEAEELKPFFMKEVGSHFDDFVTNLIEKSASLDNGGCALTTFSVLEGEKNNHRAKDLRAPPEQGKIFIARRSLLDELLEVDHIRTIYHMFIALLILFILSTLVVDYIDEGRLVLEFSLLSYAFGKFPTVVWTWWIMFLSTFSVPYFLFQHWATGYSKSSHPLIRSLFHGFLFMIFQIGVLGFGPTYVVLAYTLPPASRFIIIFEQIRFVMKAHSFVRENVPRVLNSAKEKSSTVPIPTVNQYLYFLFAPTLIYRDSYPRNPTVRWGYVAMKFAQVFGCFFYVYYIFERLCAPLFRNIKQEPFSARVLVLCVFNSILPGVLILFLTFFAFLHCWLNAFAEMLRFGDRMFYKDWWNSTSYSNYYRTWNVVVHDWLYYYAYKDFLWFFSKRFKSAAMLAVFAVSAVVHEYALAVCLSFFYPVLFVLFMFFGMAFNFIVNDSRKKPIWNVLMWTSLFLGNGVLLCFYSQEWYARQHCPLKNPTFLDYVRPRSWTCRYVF
Compound,Cholesterol (Rattus norvegicus [1]) [mg/dL],Liver cholesterol (Rattus norvegicus [2]) [mg/g],Triglycerides (Rattus norvegicus [3]) [mg/dL],ED50 (Rattus norvegicus [4]) [mg/kg],Cholesterol (Rattus norvegicus [5]),Triglycerides (Rattus norvegicus [6]) [mg/dL],Triglycerides (Rattus norvegicus [7]) [mg/dL],IC50 [8] [µM]
CCCCCCCN(Cc1ccc(CC(C)(C)C)cc1)C(=O)Nc1ccc(F)cc1F [CL-277082],84,15.6,77,5.4,211 mg/dL and 357 mg/dL,121,132,
CC(=O)[C@H]1CC[C@H]2[C@@H]3CCC4=CC(=O)CC[C@]4(C)[C@H]3CC[C@]12C [PROGESTERONE],,,,,,,,17
